Source: ChEMBL document CHEMBL1152641, “Effect of potential amine prodrugs of selective neuronal nitric oxide synthase inhibitors on blood-brain barrier penetration” (Bioorg Med Chem, 2009)

Columns and labels:
[1] = system: Plasma; test: Metabolic stability in mouse plasma assessed as half life in presence of NADPH; format: ADME, cell-free
Method in brief: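 Fresh heparinized mouse plasma was supplemented with NADPH regenerating system (solutions A and B), and compound was added from a 200 μM stock. Incubation was at 37 °C, with samples taken at 0, 10, 20 and 40 min. Samples were quenched with acetonitrile plus internal standard, centrifuged, dried and run on HPLC. Compound/internal-standard ratio was normalized to the t = 0 ratio.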

[2] = system: Brain; test: Metabolic stability in mouse brain homogenate assessed degradation by HPLC in presence of NADPH; format: ADME, tissue-based
Method in brief: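 Three fresh mouse brains were each homogenized in PBS (pH 7.4) with NADPH regeneration buffers A and B, then pooled. Compound was added from a 200 μM stock and incubated at 37 °C for 0, 10, 20 and 40 min. Samples were heat-stopped at 95 °C for 1 min. HPLC UV read-out was at 310 or 260 nm depending on the compound. Peak-area ratio to internal standard was normalized to t = 0.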

[3] = system: Liver microsomes; test: Metabolic stability in rat liver microsomes assessed degradation by HPLC in presence of NADPH; format: ADME, Microsome
Method in brief: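 Rat liver microsomes were added to PBS containing NADPH regeneration buffers A and B and compound (from a 300 μM stock), pre-equilibrated at 37 °C. Incubation was at 37 °C for 0, 10, 20 and 40 min. Samples were quenched with acetonitrile, chilled, centrifuged, dried and reconstituted in 2% formic acid for HPLC. Peak area was normalized to t = 0. Minaprine was run in parallel as a P450 activity control.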

[4] = Metabolic stability in rat liver microsomes assessed compound remaining after 40 mins by HPLC in presence of NADPH; format: ADME, Microsome; details: read-out: Stability
Method in brief: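 Compound (10 μL of 300 μM stock) in PBS with NADPH regeneration solutions A/B was equilibrated at 37 °C. Rat liver microsomes were added and samples incubated for 0, 10, 20 or 40 min. Reactions were quenched with acetonitrile, chilled to 0 °C, centrifuged, dried and reconstituted in 2% formic acid. HPLC peak areas were normalized to t = 0; minaprine served as activity control.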

[5] = system: Mus musculus; test: Plasma concentration in mouse at 10 umol/kg, ip; format: ADME, organism-based; details: in vivo
Method in brief: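 Mice were given an i.p. injection of a 1 mM PBS solution (100 μL per 10 g) and sampled at 10 min. Heparinized blood was centrifuged and the plasma flash-frozen at −20 °C. Plasma plus internal standard was diluted in 2% acetic acid, cleaned by mixed-mode cation-exchange SPE, and quantified by positive-ESI LC-MS/MS (MRM) against triplicate standard curves; values as SEM.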

[6] = system: Brain; test: Drug level in mouse brain at […], ip; format: ADME, organism-based; details: in vivo, read-out: Drug uptake
Method in brief: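 Mice were dosed i.p. with compound diluted in PBS to 1 mM, at 100 μL per 10 g, and sampled 10 min later. Brains were PBS-perfused through the left ventricle, removed, flash-frozen, homogenized in 2% formic acid water/acetonitrile (2:1) with internal standard, then cleaned by cation-exchange SPE. Quantified by positive-ESI LC-MS/MS against triplicate standard curves; μg/g converted to μM assuming density 1 g/mL; SEM.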

[7] = Ratio of drug level from brain to blood in mouse at 10 umol/kg, ip; format: ADME, tissue-based
[8] = system: Mus musculus; test: Toxicity in mouse at 3.7 mg/kg, ip; format: organism-based; design: dose 3.7 mg/kg, route intraperitoneal; details: in vivo
[9] = system: Plasma; test: Metabolic stability in mouse plasma after 40 mins by HPLC in presence of NADPH

Row | Structure (SMILES) | remaining at 40 min [4] [%] | concentration [5] [nM] | concentration [6] [nM] | Kp [7] | other results
1 | CC(OC(=O)N[C@@H](CCCNC(=N)N[N+](=O)[O-])CNc1ccccc1)OC(=O)C(C)(C)C (single isomer, unassigned; diastereomer 2) |  |  |  |  | t1/2 [1]: 30 min; Stability [2]: Unstable; Stability [3]: Unstable
2 | Cc1cc(N)nc(C[C@@H]2CNC[C@@H]2OCCN(CCc2cccc(F)c2)C(=O)OCc2ccccc2)c1 (racemic) | > 60 | 490 | 9 | 0.018 | 
3 | Cc1cc(N)nc(C[C@@H]2CNC[C@@H]2NCCNCCc2cccc(F)c2)c1 |  | 1600 | 39 | 0.024 | 
4 | Cc1cc(N)nc(C[C@@H]2CNC[C@@H]2OCCNCCc2cccc(F)c2)c1 (racemic) |  | 1600 | 73 | 0.046 | Activity [8]: Non-toxic
5 | CC(=O)N(CCO[C@H]1CNC[C@H]1Cc1cc(C)cc(N)n1)CCc1cccc(F)c1 (racemic) | > 80 | 4600 | 39 | 0.008 | 
6 | Cc1cc(N)nc(C[C@@H]2CNC[C@@H]2OCCN=[N+]=[N-])c1 (racemic) |  |  |  |  | Stability [2]: Stable; Stability [9]: Stable
7 | CC(OC(=O)N[C@@H](CCCNC(=N)N[N+](=O)[O-])CNc1ccccc1)OC(=O)C(C)(C)C (stereo partly specified) |  |  |  |  | Stability [9]: Unstable
8 | COC(=O)N(CCO[C@H]1CNC[C@H]1Cc1cc(C)cc(N)n1)CCc1cccc(F)c1 (racemic) | > 80 | 1210 | 18 | 0.015 | 
9 | CC(OC(=O)N[C@@H](CCCNC(=N)N[N+](=O)[O-])CNc1ccccc1)OC(=O)C(C)(C)C (single isomer, unassigned; diastereomer 1) |  |  |  |  | t1/2 [1]: 10 min
